The values below come from ChEMBL document CHEMBL1146093, “Identification of ellagic acid as potent inhibitor of protein kinase CK2: a successful example of a virtual screening application” (J Med Chem, 2006).

Test [1] is described as follows: Inhibition of rat liver CK2. Summed up: (§1)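 Each kinase's activity was measured by a method given in the Supporting Information. IC50 values are means of at least three independent experiments, with SEM never above 15%.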
Test [2] in a line: Inhibition of rat liver CK1. The essentials:
as §1

Test [3] has as its target cAMP-dependent protein kinase (PKA) (Homo sapiens, UniProt P22694+P17612+P22612). The test is described as follows: Inhibition of PKA. The format is protein assay. Summed up:
as §1

The target of test [4] is Glycogen synthase kinase-3 beta (Homo sapiens, UniProt P49841). The test is described as follows: Inhibition of human recombinant GSK3-beta. Summed up: as §1
Glycogen synthase kinase-3 beta, sequence (P49841 whole entry): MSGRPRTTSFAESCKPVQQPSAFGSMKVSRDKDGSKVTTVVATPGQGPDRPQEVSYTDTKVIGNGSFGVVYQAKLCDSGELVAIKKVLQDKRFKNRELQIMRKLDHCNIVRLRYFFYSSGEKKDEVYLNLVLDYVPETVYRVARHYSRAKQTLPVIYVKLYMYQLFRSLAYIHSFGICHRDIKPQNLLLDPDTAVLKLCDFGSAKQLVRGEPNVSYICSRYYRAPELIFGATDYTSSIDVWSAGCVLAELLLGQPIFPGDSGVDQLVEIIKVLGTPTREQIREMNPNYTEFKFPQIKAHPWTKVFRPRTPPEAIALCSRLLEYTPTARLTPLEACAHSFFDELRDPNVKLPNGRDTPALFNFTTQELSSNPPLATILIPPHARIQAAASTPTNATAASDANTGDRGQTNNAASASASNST
For test [5], the target named is Dual specificity tyrosine-phosphorylation-regulated kinase 1A (Homo sapiens, UniProt Q13627). The test is described as follows: Inhibition of human recombinant DYRK1a. Summed up: as §1
In test [6] the target is Tyrosine-protein kinase CSK (Rattus norvegicus, UniProt P32577). Put plainly: Inhibition of rat spleen CSK. The format is tissue-based. The essentials: as §1
Tyrosine-protein kinase CSK, sequence (P32577 whole entry): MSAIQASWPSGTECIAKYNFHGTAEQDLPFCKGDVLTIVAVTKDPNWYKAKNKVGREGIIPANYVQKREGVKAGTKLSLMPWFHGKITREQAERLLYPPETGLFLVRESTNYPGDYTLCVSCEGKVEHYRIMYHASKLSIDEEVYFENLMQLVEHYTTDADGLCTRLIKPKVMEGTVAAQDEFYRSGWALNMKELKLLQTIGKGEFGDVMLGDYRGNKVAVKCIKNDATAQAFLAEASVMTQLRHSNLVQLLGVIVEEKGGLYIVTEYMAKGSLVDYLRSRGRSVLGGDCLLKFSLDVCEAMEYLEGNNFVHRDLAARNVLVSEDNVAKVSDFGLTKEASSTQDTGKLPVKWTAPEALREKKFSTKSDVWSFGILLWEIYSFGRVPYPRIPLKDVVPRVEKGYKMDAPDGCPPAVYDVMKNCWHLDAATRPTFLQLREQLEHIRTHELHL
Test [7] concerns the target Tyrosine-protein kinase Lyn (Rattus norvegicus, UniProt Q07014). The test is described as follows: Inhibition of rat spleen Lyn. The format is tissue-based. The essentials:
as §1

Test [8] has as its target Tyrosine-protein kinase SYK (Rattus norvegicus, UniProt Q64725). Put plainly: Inhibition of rat spleen SYK. The format is tissue-based. The essentials:
as §1

The target in test [9] is Tyrosine-protein kinase Fgr (Rattus norvegicus, UniProt Q6P6U0). Put plainly: Inhibition of rat spleen FGR. The format is tissue-based. The essentials:
as §1

Test [10] concerns the target NPM/ALK (Nucleophosmin/ALK tyrosine kinase receptor) (Homo sapiens, UniProt Q9UM73). The test is described as follows: Inhibition of NPM-ALK. The format is protein assay. Summed up: as §1
The target of test [11] is Proto-oncogene tyrosine-protein kinase receptor Ret (Homo sapiens, UniProt P07949). The test is described as follows: Inhibition of RET. The essentials:
as §1

Test [12] addresses T1, Receptor-type tyrosine-protein kinase FLT3 (Homo sapiens, UniProt P36888).
T1 sequence (P36888 whole entry): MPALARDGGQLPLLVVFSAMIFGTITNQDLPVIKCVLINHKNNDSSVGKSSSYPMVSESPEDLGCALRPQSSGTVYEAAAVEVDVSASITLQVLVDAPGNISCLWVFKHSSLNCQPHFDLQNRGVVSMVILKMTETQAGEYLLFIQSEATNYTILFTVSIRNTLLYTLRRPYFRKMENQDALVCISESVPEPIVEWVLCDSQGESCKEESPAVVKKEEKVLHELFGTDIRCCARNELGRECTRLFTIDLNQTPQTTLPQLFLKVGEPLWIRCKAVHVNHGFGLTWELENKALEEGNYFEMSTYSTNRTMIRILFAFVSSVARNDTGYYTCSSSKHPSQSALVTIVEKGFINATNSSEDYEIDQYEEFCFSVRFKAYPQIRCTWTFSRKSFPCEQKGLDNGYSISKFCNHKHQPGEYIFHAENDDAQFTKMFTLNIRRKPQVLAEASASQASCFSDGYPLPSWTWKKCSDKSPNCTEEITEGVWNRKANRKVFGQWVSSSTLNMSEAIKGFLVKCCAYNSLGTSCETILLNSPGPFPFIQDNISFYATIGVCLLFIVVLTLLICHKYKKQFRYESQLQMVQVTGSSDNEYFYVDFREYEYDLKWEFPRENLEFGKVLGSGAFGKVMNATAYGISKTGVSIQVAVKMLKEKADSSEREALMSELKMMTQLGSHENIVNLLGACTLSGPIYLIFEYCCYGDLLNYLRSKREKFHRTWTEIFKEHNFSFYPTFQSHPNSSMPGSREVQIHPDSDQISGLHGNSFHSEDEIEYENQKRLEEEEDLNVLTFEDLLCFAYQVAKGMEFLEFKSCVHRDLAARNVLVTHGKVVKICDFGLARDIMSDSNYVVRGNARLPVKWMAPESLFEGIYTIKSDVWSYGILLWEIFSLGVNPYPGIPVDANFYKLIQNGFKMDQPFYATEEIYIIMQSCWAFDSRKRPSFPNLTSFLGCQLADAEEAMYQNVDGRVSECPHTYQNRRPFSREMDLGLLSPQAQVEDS
Put plainly: Inhibition of FLT3. Summed up:
as §1

Test [13] concerns the target T2, NPM/ALK (Nucleophosmin/ALK tyrosine kinase receptor) (Homo sapiens) (UniProt Q9UM73+P06748). Put plainly: Antiproliferative activity against SUDHL1 expressing NPM-ALK by MTT assay. The format is functional. To be noted: concentration not given here. Summed up:
(§2)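 MTT viability in ALCL lines cultured 48 h with or without compound at 5-100 × 10^-6 M. Viability is expressed relative to DMSO-treated control cells, set at 1.0. Values are means of triplicate cultures.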
In general terms: Formazan colour is commonly taken as a measure of viable cells.

Another test deals with FEPD. The test is described as follows: Antiproliferative activity against FEPD by MTT assay. The format is functional, Homo sapiens. The essentials:
as §2

Test [14] deals with T2, NPM/ALK (Nucleophosmin/ALK tyrosine kinase receptor) (Homo sapiens). Put plainly: Antiproliferative activity against KARPAS299 expressing NPM-ALK by MTT assay. The format is functional. The settings on record: concentration not given here. The essentials:
as §2

The target is the same in test [15]. The test is described as follows: Antiproliferative activity against SR786 expressing NPM-ALK by MTT assay. The format is functional. The settings on record: concentration not given here. The essentials: as §2

T2 sequence (P06748 whole entry partner): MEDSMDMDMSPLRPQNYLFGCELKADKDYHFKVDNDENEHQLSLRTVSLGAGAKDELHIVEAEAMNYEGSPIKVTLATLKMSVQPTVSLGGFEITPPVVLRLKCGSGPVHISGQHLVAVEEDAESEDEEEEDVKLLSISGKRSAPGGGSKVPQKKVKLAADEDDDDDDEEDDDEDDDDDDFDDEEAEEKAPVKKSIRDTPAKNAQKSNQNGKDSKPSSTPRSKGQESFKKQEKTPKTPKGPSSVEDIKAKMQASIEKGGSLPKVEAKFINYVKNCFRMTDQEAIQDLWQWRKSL
T2 sequence (Q9UM73 19-1620 limits assumed): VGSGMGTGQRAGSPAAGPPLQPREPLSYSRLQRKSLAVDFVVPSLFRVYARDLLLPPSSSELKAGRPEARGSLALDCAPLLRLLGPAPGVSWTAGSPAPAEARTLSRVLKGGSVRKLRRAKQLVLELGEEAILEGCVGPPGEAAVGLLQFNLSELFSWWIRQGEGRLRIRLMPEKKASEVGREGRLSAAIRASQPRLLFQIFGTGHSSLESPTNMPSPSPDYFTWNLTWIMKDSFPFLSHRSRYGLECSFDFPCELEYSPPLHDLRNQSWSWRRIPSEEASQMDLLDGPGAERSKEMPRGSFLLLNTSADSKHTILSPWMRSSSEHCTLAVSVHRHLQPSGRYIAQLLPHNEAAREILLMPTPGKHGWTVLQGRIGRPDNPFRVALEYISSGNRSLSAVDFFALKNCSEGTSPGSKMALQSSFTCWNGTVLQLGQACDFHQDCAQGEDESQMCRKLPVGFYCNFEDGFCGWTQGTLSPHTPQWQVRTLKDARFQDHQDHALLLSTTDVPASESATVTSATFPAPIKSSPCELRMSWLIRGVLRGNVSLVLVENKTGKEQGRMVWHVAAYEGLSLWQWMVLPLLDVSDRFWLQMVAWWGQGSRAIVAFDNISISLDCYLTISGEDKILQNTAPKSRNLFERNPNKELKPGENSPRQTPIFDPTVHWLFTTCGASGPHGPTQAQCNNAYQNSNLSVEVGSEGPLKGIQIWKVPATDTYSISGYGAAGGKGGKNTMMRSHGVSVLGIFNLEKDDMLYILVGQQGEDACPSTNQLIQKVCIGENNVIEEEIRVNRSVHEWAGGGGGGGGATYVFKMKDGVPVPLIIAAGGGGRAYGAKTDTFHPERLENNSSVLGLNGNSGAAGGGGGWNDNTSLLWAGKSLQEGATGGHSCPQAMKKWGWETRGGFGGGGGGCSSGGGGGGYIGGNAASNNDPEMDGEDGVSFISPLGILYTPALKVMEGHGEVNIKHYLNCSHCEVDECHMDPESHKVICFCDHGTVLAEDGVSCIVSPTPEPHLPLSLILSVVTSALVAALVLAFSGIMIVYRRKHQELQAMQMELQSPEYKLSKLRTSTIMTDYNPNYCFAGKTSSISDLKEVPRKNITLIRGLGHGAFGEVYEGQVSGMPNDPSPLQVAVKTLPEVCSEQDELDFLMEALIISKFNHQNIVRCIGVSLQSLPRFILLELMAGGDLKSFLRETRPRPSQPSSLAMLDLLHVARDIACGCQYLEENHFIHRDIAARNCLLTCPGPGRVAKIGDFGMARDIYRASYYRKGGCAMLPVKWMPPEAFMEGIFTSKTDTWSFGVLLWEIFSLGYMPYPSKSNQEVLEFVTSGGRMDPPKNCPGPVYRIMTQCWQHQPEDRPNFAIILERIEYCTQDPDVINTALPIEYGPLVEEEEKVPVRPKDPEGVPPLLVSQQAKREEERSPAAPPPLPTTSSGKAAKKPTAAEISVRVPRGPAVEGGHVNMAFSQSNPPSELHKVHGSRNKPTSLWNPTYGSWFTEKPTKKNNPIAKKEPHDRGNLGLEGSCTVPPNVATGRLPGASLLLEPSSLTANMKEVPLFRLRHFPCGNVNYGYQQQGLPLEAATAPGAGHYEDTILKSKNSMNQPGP
Tyrosine-protein kinase SYK, sequence (Q64725 whole entry): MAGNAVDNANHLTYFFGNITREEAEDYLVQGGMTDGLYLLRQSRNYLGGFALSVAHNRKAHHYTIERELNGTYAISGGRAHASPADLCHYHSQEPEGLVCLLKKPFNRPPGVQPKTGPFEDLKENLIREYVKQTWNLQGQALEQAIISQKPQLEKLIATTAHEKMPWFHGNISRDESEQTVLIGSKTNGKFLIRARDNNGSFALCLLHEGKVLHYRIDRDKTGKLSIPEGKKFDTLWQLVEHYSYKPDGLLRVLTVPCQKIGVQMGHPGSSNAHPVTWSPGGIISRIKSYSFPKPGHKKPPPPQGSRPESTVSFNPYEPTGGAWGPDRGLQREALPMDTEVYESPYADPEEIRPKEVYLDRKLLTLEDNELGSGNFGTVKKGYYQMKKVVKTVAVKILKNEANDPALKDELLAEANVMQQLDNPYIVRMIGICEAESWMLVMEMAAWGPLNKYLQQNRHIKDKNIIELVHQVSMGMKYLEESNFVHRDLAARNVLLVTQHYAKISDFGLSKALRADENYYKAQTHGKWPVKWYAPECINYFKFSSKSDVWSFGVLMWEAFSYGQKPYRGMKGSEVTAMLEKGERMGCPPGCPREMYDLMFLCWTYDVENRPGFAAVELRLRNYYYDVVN
Proto-oncogene tyrosine-protein kinase receptor Ret, sequence (P07949 whole entry): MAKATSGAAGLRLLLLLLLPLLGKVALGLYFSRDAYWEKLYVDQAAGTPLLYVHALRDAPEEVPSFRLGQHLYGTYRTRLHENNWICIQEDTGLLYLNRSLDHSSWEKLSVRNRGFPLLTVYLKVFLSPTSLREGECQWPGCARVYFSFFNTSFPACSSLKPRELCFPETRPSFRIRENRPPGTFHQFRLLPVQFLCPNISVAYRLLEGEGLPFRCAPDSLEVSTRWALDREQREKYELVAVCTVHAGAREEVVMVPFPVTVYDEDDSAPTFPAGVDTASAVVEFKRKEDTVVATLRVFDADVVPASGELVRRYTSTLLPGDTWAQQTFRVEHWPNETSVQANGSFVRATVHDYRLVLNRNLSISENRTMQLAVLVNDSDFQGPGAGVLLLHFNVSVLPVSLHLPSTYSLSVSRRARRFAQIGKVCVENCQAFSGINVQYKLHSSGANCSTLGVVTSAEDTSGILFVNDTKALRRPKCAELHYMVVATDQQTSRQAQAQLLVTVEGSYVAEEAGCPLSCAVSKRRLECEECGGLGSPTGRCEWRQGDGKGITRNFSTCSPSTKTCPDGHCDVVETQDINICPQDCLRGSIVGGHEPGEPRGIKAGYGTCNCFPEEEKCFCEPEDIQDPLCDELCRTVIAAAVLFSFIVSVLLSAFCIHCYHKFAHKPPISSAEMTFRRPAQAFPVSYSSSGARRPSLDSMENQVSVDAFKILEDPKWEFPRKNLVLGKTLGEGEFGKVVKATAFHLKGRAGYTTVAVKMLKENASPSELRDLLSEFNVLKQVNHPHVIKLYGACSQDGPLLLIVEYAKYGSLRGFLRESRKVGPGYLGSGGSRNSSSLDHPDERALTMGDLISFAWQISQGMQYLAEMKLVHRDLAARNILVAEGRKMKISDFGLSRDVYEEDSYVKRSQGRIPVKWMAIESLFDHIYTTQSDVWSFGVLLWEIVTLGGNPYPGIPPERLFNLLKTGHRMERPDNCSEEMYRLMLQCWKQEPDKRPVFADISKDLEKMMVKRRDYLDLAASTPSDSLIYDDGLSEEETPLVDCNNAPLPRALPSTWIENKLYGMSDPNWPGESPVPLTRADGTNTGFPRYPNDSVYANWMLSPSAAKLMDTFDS
Tyrosine-protein kinase Fgr, sequence (Q6P6U0 whole entry): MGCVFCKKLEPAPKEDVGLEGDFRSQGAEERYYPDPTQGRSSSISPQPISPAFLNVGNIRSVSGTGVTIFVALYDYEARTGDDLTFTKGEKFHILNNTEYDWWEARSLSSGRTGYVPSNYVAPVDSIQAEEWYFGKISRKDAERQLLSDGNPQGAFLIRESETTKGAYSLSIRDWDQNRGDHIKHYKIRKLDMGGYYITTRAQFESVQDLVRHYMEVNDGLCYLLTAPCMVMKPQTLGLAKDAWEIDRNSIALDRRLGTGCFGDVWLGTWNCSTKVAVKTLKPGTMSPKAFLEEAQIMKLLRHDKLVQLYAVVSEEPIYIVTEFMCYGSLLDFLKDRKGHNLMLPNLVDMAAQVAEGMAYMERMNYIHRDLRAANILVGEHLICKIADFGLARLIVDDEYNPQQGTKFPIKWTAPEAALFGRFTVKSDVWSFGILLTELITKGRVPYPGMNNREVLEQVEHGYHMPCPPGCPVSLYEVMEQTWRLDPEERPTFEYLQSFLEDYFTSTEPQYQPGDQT

Broadly, the IC50 is the midpoint of a concentration-inhibition curve. For orientation: Ki means the dissociation constant of the complex between target and ligand, obtained from inhibition or displacement. A word on the inhibition: it is how much of the control response was suppressed. A lower inhibition goes with a weak effect. In general, Inhibition refers to the relative decrease from the control value, in per cent. For `O=c1oc2c(O)c(O)cc3c(=O)oc4c(O)c(O)cc1c4c23` [ELLAGIC ACID], the IC50 in [1] was 0.04 µM; in test [2] it was 13 µM; in test [3], 3.5 µM; in [4], 7.5 µM; in [5] it was greater than 40 µM; in [6] it was greater than 40 µM. Besides, the half-maximal inhibitory concentration (IC50) in test [7] was 2.9 µM; in test [8], 4.3 µM; in test [9], 9.4 µM; in test [10], greater than 40 µM; in test [11], greater than 40 µM; in test [12] it was greater than 40 µM. The Ki in test [1] came to 0.02 µM. Further, the inhibition in [13] was 85%; in test [14], 60%; in test [15], 40%. The Inhibition in the test with FEPD is 70%.
